Experimental data from ChEMBL document CHEMBL1128603, “Novel deltorphin heptapeptide analogs with potent delta agonist, delta antagonist, or mixed mu antagonist/delta agonist properties” (J Med Chem, 1995).
pIC50, pKi: −log10 of the molar value. Starred links: 1 amine or outer side, 2 acyl side, 3 side chain; linkers in the order of their positions; H or OH if unused. Non-standard residues stand in square brackets, D forms with d. Residues, ends and D or L forms follow the SMILES beside them. X1 = CSCC[C@H](CN([C@@H](Cc1ccccc1)C(=O)[*:2])[*:1])N[*:3]; Tle = CC(C)(C)[C@H](N)C(=O)O; NBuGly = CCCCNCC(=O)O

Tests used:
Cavia porcellus = species: Cavia porcellus; test: In vitro inhibitory concentration against electrically induced contraction of guinea pig ileum (GPI); type: functional
Outline: (§1)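 Electrically stimulated isolated tissue: longitudinal muscle strips of Hartley guinea pig ileum (250-300 g) for GPI, vas deferens of male ddY mouse (25-35 g) for MVD. IC50 read from log dose-response curves of contraction inhibition.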

Mus musculus = species: Mus musculus; test: In vitro inhibitory concentration against electrically induced contraction of mouse vas deferens (MVD); type: functional; outline: as §1
[1] = molecular target: Delta-type opioid receptor (Rattus norvegicus, UniProt P33533); test: Inhibition of [3H]-DADLE binding to rat brain delta receptor
Outline: (§2)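 Crude rat brain synaptosomal fraction (600 μg protein/mL) in 50 mM Tris-HCl pH 7.4 with BSA, bacitracin, bestatin and soybean trypsin inhibitor. Radioligand [3H]DAGO (μ) or [3H]DADLE (δ) at 2 nM. The δ assay also held 2.6 μM [Nα-MePhe3,D-Pro4]morphiceptin to block μ sites. Nonspecific binding with 1 μM unlabeled ligand. Incubated 60 min at 25 °C, filtered on PEI-soaked GF/B, counted by scintillation. Ki from IC50 by Cheng-Prusoff; mean of three.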

Mu-type opioid receptor = Mu-type opioid receptor (Rattus norvegicus, UniProt P33535); test: Inhibition of [3H]DAGO binding to rat brain Opioid receptor mu 1; outline: as §2
[2] = molecular target: Mu-type opioid receptor (Cavia porcellus) (UniProt P97266); test: Ratio of antagonistic activity against mu receptors in guinea pig ileum in presence and absence of mu agonist DAGO; type: functional, tissue-based
Outline: (§3)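 Agonist log dose-response curves were run with and without a fixed antagonist level. Ke was derived from the ratio of the IC50 values.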

[3] = molecular target: Mu-type opioid receptor (Cavia porcellus) (UniProt P97266); test: Ratio of antagonistic activity against mu receptors in guinea pig ileum in presence and absence of mu agonist dermorphin; type: functional, tissue-based; outline: as §3
[4] = molecular target: Delta-type opioid receptor (Mus musculus) (UniProt P32300); test: Ratio of antagonistic activity against delta receptors in mouse vas deferens in presence and absence of delta agonist DADLE; type: functional; outline: as §3
[5] = molecular target: Delta-type opioid receptor (Mus musculus) (UniProt P32300); test: Ratio of antagonistic activity against delta receptors in mouse vas deferens in presence and absence of delta agonist DL-II; type: functional; outline: as §3
[6] = molecular target: Delta-type opioid receptor (Mus musculus) (UniProt P32300); test: Ratio of antagonistic activity against delta receptors in mouse vas deferens in presence and absence of delta agonist DPDPE; type: functional; outline: as §3
[7] = molecular target: Delta-type opioid receptor (Mus musculus) (UniProt P32300); test: Ratio of antagonistic activity against delta receptors in mouse vas deferens in presence and absence of delta agonist deltorphin; type: functional; outline: as §3
[8] = molecular target: Delta-type opioid receptor (Mus musculus) (UniProt P32300); test: Ratio of antagonistic activity against delta receptors in mouse vas deferens in presence and absence of delta agonist leu-enkephalin; type: functional; outline: as §3
[9] = IC50 ratio measured as the IC50 values of GPI to that of MVD.; type: functional
[10] = molecular target: Opioid receptors; mu & delta (Rattus norvegicus) (UniProt P33533+P33535); test: Relative binding affinity for mu and delta opioid receptors; type: protein assay
Chain of Opioid receptors; mu & delta (Rattus norvegicus) (P33533 whole entry, looked up): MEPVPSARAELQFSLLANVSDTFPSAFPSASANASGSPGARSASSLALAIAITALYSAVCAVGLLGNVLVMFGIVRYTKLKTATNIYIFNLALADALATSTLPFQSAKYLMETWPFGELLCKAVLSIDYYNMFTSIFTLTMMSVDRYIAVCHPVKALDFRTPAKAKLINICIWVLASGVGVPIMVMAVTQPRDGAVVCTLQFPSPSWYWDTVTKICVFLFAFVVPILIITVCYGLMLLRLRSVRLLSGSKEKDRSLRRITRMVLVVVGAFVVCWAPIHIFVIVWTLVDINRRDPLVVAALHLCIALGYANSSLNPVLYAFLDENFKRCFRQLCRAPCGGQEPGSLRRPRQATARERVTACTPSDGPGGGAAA
Chain of Opioid receptors; mu & delta (Rattus norvegicus) (P33535 whole entry, looked up): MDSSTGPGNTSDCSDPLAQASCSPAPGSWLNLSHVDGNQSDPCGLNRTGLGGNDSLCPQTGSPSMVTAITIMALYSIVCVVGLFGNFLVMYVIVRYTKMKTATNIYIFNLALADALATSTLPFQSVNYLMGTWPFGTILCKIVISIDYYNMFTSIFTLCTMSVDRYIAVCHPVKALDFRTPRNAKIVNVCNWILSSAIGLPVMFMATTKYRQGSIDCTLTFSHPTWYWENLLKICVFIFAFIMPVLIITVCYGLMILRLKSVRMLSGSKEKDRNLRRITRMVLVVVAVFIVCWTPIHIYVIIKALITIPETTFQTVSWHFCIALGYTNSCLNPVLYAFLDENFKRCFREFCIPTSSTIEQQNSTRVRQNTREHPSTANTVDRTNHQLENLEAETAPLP

Chain of Mu-type opioid receptor (Cavia porcellus) (P97266 whole entry): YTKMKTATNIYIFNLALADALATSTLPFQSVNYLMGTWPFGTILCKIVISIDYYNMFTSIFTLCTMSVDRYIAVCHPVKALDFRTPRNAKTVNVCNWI
Chain of Delta-type opioid receptor (P33533 whole entry): as the sequence (P33533 whole entry, looked up) above
Chain of Mu-type opioid receptor (P33535 whole entry): as the sequence (P33535 whole entry, looked up) above
Chain of Delta-type opioid receptor (Mus musculus) (P32300 whole entry): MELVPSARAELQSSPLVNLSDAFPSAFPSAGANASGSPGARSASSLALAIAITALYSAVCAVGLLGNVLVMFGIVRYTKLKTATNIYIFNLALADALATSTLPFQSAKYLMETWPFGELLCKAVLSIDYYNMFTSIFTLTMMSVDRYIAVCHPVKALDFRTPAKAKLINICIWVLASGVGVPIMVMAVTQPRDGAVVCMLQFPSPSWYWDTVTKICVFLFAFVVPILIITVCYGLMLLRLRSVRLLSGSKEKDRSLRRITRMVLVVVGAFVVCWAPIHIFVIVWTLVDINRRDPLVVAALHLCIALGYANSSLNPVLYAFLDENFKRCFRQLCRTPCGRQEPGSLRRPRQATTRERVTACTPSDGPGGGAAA

| Compound | pIC50 (Cavia porcellus; Cavia porcellus, Ileum) | pIC50 (Mus musculus; Mus musculus) | pKi [1] | pKi (Mu-type opioid receptor) | Ratio [9] | Ki ratio [10] | also measured |
| --- | --- | --- | --- | --- | --- | --- | --- |
| CSCC[C@H](NC(=O)[C@H](CC(C)C)NC(=O)[C@H](Cc1cnc[nH]1)NC(=O)[C@H](Cc1ccccc1)NC(=O)[C@@H](CCSC)NC(=O)[C@@H](N)Cc1ccc(O)cc1)C(=O)N[C@@H](CC(=O)O)C(N)=O (H-Y[dM]FHLMD-NH2) | 6.20 | 9.03 | 9.72 | 6.66 | – | – | – |
| Oc1ccc2c3c1O[C@H]1c4[nH]c5ccccc5c4C[C@@]4(O)[C@@H](C2)N(CC2CC2)CC[C@]314 | – | – | – | – | – | – | Ke [2]: 52.2 nM; Ke [3]: 151 nM; Ke [4]: 0.67 nM; Ke [5]: 0.67 nM; Ke [6]: 0.65 nM; Ke [7]: 0.65 nM; Ke [8]: 0.94 nM |
| CCCCN(CC(=O)N[C@@H](CC(=O)O)C(N)=O)C(=O)[C@H](CC(C)C)NC(=O)[C@H](Cc1c[nH]cn1)NC(=O)[C@H](Cc1ccccc1)NC[C@@H](CCSC)NC(=O)[C@@H](N)Cc1ccc(O)cc1 (H-[X1](Tyr)HL[NBuGly]D-NH2) | 6.37 | 7.59 | – | – | 16 | 76 | – |
| CCCCN(CC(=O)N[C@@H](CC(=O)O)C(N)=O)C(=O)[C@H](CC(C)C)NC(=O)[C@H](Cc1cnc[nH]1)NC(=O)[C@H](Cc1ccccc1)NC[C@@H](CCSC)NC(=O)[C@@H](N)Cc1ccc(O)cc1 (H-[X1](Tyr)HL[NBuGly]D-NH2) | – | – | 8.72 | 6.84 | – | – | – |
| CC[C@H](C)N(CC(=O)N[C@@H](CC(=O)O)C(N)=O)C(=O)[C@H](CC(C)C)NC(=O)[C@H](Cc1c[nH]cn1)NC(=O)[C@H](Cc1ccccc1)NC(=O)[C@@H](CCSC)NC(=O)[C@@H](N)Cc1ccc(O)cc1 (stereo in doubt; 6b) [listing 1 of 2 here] | 6.19 | 9.12 | 10.05 | 6.10 | – | – | – |
| CC[C@H](C)N(CC(=O)N[C@@H](CC(=O)O)C(N)=O)C(=O)[C@H](CC(C)C)NC(=O)[C@H](Cc1c[nH]cn1)NC(=O)[C@H](Cc1ccccc1)NC(=O)[C@@H](CCSC)NC(=O)[C@@H](N)Cc1ccc(O)cc1 (stereo in doubt; 6a) [listing 1 of 2 here] | – | – | 10.00 | 6.07 | – | – | pIC50 (Cavia porcellus): 6.16; pIC50 (Mus musculus): 9.06 |
| CSCC[C@@H](NC(=O)[C@@H](N)Cc1ccc(O)cc1)C(=O)N[C@@H](Cc1ccccc1)C(=O)N[C@@H](Cc1c[nH]cn1)C(=O)N[C@@H](CC(C)C)C(=O)N[C@H](C(=O)N[C@@H](CC(=O)O)C(N)=O)C(C)(C)C | 6.49 | 8.89 | 9.34 | 6.57 | 254 | 589 | – |
| CCCCN(CC(=O)N[C@@H](CC(=O)O)C(N)=O)C(=O)[C@@H](NC(=O)[C@H](Cc1c[nH]cn1)NC(=O)[C@H](Cc1ccccc1)NC[C@@H](CCSC)NC(=O)[C@@H](N)Cc1ccc(O)cc1)C(C)(C)C (H-[X1](Tyr)H[Tle][NBuGly]D-NH2) | 6.00 | 7.38 | – | – | 23 | 61 | – |
| CCCCN(CC(=O)N[C@@H](CC(=O)O)C(N)=O)C(=O)[C@H](CC(C)C)NC(=O)[C@H](Cc1c[nH]cn1)NC(=O)[C@H](Cc1ccccc1)NC(=O)[C@@H](CCSC)NC(=O)[C@@H](N)Cc1ccc(O)cc1 | 6.24 | 9.25 | 10.40 | 6.09 | 1030 | 18200 | – |
| CSCC[C@H](NC(=O)[C@@H](NC(=O)[C@H](Cc1c[nH]cn1)NC(=O)[C@H](Cc1ccccc1)NC(=O)[C@@H](CCSC)NC(=O)[C@@H](N)Cc1ccc(O)cc1)C(C)(C)C)C(=O)N[C@@H](CC(=O)O)C(N)=O | 5.92 | 5.61 | 8.02 | 6.42 | 0.5 | 40 | Ke [4]: 15.8 nM; Ke [5]: 17.2 nM; Ke [6]: 311 nM; Ke [7]: 16.1 nM; Ke [8]: 18.4 nM |
| CCCCN(CC(=O)N[C@@H](CC(=O)O)C(N)=O)C(=O)[C@@H](NC(=O)[C@H](Cc1c[nH]cn1)NC(=O)[C@H](Cc1ccccc1)NC(=O)[C@@H](CCSC)NC(=O)[C@@H](N)Cc1ccc(O)cc1)C(C)(C)C | 5.78 | 5.72 | 7.91 | 6.82 | 0.9 | 12 | Ke [2]: 520 nM; Ke [3]: 554 nM |
| CSCC[C@H](NC(=O)[C@H](C)NC(=O)[C@H](Cc1c[nH]cn1)NC(=O)[C@H](Cc1ccccc1)NC(=O)[C@@H](CCSC)NC(=O)[C@@H](N)Cc1ccc(O)cc1)C(=O)N[C@@H](CC(=O)O)C(N)=O | 6.67 | 6.39 | 8.77 | 6.88 | 0.5 | 78 | Ke [4]: 598 nM; Ke [7]: 632 nM; Ke [8]: 721 nM |
| CSCC[C@@H](NC(=O)[C@@H](N)Cc1ccc(O)cc1)C(=O)N[C@@H](Cc1ccccc1)C(=O)N[C@@H](Cc1c[nH]cn1)C(=O)N[C@@H](CC(C)C)C(=O)N(CC(=O)N[C@@H](CC(=O)O)C(N)=O)CC(C)C | 5.41 | 8.63 | 9.07 | 7.24 | 1640 | 68 | Ke [2]: 138 nM; Ke [3]: 165 nM |
| CC[C@H](C)N(CC(=O)N[C@@H](CC(=O)O)C(N)=O)C(=O)[C@H](CC(C)C)NC(=O)[C@H](Cc1c[nH]cn1)NC(=O)[C@H](Cc1ccccc1)NC(=O)[C@@H](CCSC)NC(=O)[C@@H](N)Cc1ccc(O)cc1 (stereo in doubt; 6b) [listing 2 of 2 here] | – | – | – | – | 844 | 9690 | – |
| CC[C@H](C)N(CC(=O)N[C@@H](CC(=O)O)C(N)=O)C(=O)[C@H](CC(C)C)NC(=O)[C@H](Cc1c[nH]cn1)NC(=O)[C@H](Cc1ccccc1)NC(=O)[C@@H](CCSC)NC(=O)[C@@H](N)Cc1ccc(O)cc1 (stereo in doubt; 6a) [listing 2 of 2 here] | – | – | – | – | 777 | 8730 | – |
| CCCCN(CC(=O)N[C@@H](CC(=O)O)C(N)=O)C(=O)[C@@H](NC(=O)[C@H](Cc1cnc[nH]1)NC(=O)[C@H](Cc1ccccc1)NC[C@@H](CCSC)NC(=O)[C@@H](N)Cc1ccc(O)cc1)C(C)(C)C (H-[X1](Tyr)H[Tle][NBuGly]D-NH2) | – | – | 8.59 | 6.80 | – | – | – |
